Measurements: PubChem BioAssay
Calls of active or inactive are those of the source. Cut-off read from the data, not from the text of the source, unless noted: active = inhibition above about 30%; inactive = the rest. Peptide text beside a SMILES is read from it. * marks the point of attachment. Boc = CC(C)(C)OC(=O)*

Key:
[1] = HUVEC growth inhibition – cell-based, human, primary screen (AID 575;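 active = viability at or below 30% in both replicate assays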;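 note: 100% = median of untreated cell wells with 0.1% DMSO on each plate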); settings: HUVEC proliferation, CellTiter-Glo luminescence, 72 h; at 10 µM; stronger effect = lower value
Outline: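 Test system: primary human umbilical vein endothelial cells; medium: endothelial basal medium with 2% FBS plus growth supplements; dosing: 10 µM compound only; times: 72 h treatment at 37 °C; signal: CTG luminescence; read-out: % viability relative to median vehicle-well signal on each plate; control set: vehicle and MePR control wells; plate: 384-well, collagen-coated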

[2] = H69AR cell proliferation blockers – human, duplicate replicates, primary screen (AID 580;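 active = viability at or under a set limit in both replicates, limit being median viability minus 3 SD, cut at about 48% in these data, passing the limit was not always enough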;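 note: 100% = mean luminescence of untreated wells and 0% = no signal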); settings: H69AR lung tumor cells viability, ATP luminescence, 72 h; at 10 µM; stronger effect = lower value
[3] = MRP1 drug-resistance reversers in H69AR cells – cell-based, doxorubicin co-treatment, pilot screen (AID 601;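 active = viability loss from added drug above about 55%, and viability with drug at most 40%, in both replicates, limit read from the data, passing the limit was not always enough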); settings: CellTiter-Glo, 72 h, at 10 µM; for differential viability (reversal): stronger effect = higher value
[4] = yeast transport mutant growth inhibition pilot in 384-well plates, post-Golgi transport modulator project (AID 636; in the data active = inhibition above about 31%); settings: absorbance 615 nm, about 18 h, stronger effect = higher value
[5] = growth suppression of yeast trafficking mutant, preliminary HTS, modulators of trafficking downstream of Golgi apparatus project, 1536-format plate, OD 615 nm (AID 637); settings: yeast transport mutant growth, absorbance 615 nm, 18 h; stronger effect = higher value
[6] = H69AR cells + 2 uM doxorubicin, measured here: viability with 2 uM doxorubicin, stronger effect = lower value
[7] = H69AR cells, compound alone cytotoxicity

Row | Structure (SMILES) | viability [1] | viability [2] | differential viability (reversal) ([3]; H69AR cells + 2 uM doxorubicin) | viability [3, 6] [%] | viability [3, 7] [%] | inhibition [4] | inhibition [5]
1 | COc1ccc(C(F)(F)F)cc1NC(=O)c1nc2nc(C)cc(C(F)F)n2n1 | 94% (inactive) | 79.9% (inactive) | -3.77% (inactive) | 83.7 | 79.9 | -1.56% (inactive) | -0.16% (inactive)
2 | COC(=O)c1ccc2c(c1)C(=O)N(C1CCCCC1)C2=O | 105% (inactive) | 104% (inactive) | 7.39% (inactive) | 96.7 | 104 | -2.93% (inactive) | 1.11% (inactive)
3 | Cc1ccc(CC23CN4CCN(CC(C4)C2O)C3)c(C)c1 (configuration not stated) | 109% (inactive) | 94.6% (inactive) | 8.52% (inactive) | 86.1 | 94.6 | -2.37% (inactive) | 3.02% (inactive)
4 | O=c1cc(CSc2nnnn2-c2ccccc2)nc2scc(-c3ccccc3)n12 | 92% (inactive) | 101% (inactive) | 6.61% (inactive) | 93.9 | 101 | 0.13% (inactive) | -7.62% (inactive)
5 | CC(NS(=O)(=O)c1ccc(OCC(=O)N2CCOCC2)c(Cl)c1)c1ccccc1 (configuration not stated) | 94.9% (inactive) | 94.7% (inactive) | 0.355% (inactive) | 94.4 | 94.7 | -6.53% (inactive) | 4.76% (inactive)
6 | CCOC(=O)c1sc(NC(=O)CSc2nc3c(cc2C#N)CCC3)c(C#N)c1C | 74.7% (inactive) | 91.1% (inactive) | -8.41% (inactive) | 99.5 | 91.1 | -5% (inactive) | -0.32% (inactive)
7 | COC(=O)CN(c1ccc2c(c1)OCO2)S(C)(=O)=O | 102% (inactive) | 110% (inactive) | 12.5% (inactive) | 97.9 | 110 | -2.63% (inactive) | 6.67% (inactive)
8 | COC(=O)c1ccccc1NC(=O)c1noc2c1CC(C(C)(C)C)CC2 (configuration not stated) | 112% (inactive) | 107% (inactive) | 14.2% (inactive) | 92.9 | 107 | -1.17% (inactive) | 0.63% (inactive)
9 | CC(C)(C)OC(=O)N1CCCC1C(=O)N1CCCC1C(=O)N1CCCC1C(=O)O (stereo not drawn) (Boc-Pro-Pro-Pro-OH; configuration not given here) | 101% (inactive) | 97.9% (inactive) | 3.05% (inactive) | 94.8 | 97.9 | -5.06% (inactive) | -0.95% (inactive)
10 | CCc1nnc(NC(=O)CSc2nnc(-c3ccoc3C)n2CC(C)C)s1 | 85.8% (inactive) | 106% (inactive) | 12.6% (inactive) | 93.8 | 106 | -4.67% (inactive) | 11.3% (inactive)
11 | S=c1nc(C2CC2)[nH]c2ccccc12 | 78.3% (inactive) | 94% (inactive) | 5.99% (inactive) | 88 | 94 | -0.92% (inactive) | 0.63% (inactive)
12 | Cc1ccc(C)c(SCC(=O)Nc2nnc(-c3ccccc3)o2)c1 | 48.4% (inactive) | 74.9% (inactive) | -0.675% (inactive) | 75.6 | 74.9 | -3.64% (inactive) | -1.27% (inactive)
13 | CN(C(=O)c1c(Cl)nc2sccn12)C1CCCCC1 | 106% (inactive) | 93.9% (inactive) | 16.4% (inactive) | 77.5 | 93.9 | -5.53% (inactive) | -5.4% (inactive)
14 | C=C(C)CSc1nnc2[nH]c(=O)cc(N)n12 | 65.8% (inactive) | 87.9% (inactive) | 13.4% (inactive) | 74.5 | 87.9 | -2.63% (inactive) | 7.62% (inactive)
15 | FC(F)(F)c1cc(-c2ccco2)nc(-n2nnc3ccccc32)n1 | 59.5% (inactive) | 79.8% (inactive) | 1.45% (inactive) | 78.3 | 79.8 | -0.91% (inactive) | 0.32% (inactive)
16 | O=S(=O)(c1ccccc1)N1CCSC1c1ccco1 (configuration not stated) | 83.6% (inactive) | 72.2% (inactive) | -15.6% (inactive) | 87.9 | 72.2 | -0.13% (inactive) | 5.56% (inactive)
17 | CN(C)S(=O)(=O)Nc1ccccc1C(N)=O | 90.8% (inactive) | 98.4% (inactive) | 13.8% (inactive) | 84.6 | 98.4 | -6% (inactive) | 0.63% (inactive)
18 | O=C(CSc1nnc(-c2ccccc2)o1)N1CCc2ccccc2C1 | 85.3% (inactive) | 93.1% (inactive) | 0.04% (inactive) | 93.1 | 93.1 | -4.53% (inactive) | -5.24% (inactive)
19 | O=C(C1CCN(S(=O)(=O)c2ccc(-n3cnnn3)cc2)CC1)N1CCN(c2ccccc2)CC1 | 103% (inactive) | 94.5% (inactive) | 2.88% (inactive) | 91.6 | 94.5 | -1.43% (inactive) | 0.48% (inactive)
20 | O=C(O)C1C2CCC(C2)C1C(=O)NCCCn1ccnc1 (configuration not stated) | 112% (inactive) | 90.6% (inactive) | 6.16% (inactive) | 84.4 | 90.6 | -7.24% (inactive) | -0.79% (inactive)
21 | Cc1ccc(S(=O)(=O)N(C)CC(=O)NC2CCCC2)cc1 | 118% (inactive) | 102% (inactive) | 17.5% (inactive) | 84.9 | 102 | -2.63% (inactive) | 0.95% (inactive)

Row | Structure (SMILES) | viability [1] | viability [2] | differential viability (reversal) ([3]; H69AR cells + 2 uM doxorubicin) | viability [3, 6] [%] | viability [3, 7] [%] | inhibition [4] | inhibition [5]
22 | COc1cccc(-c2csc3nc[nH]c(=O)c23)c1 | 92.6% (inactive) | 86.7% (inactive) | 16.7% (inactive) | 70 | 86.7 | -5.73% (inactive) | 5.71% (inactive)
23 | O=C(CN(CC1CCCO1)C(=O)CCC(=O)Nc1ccccn1)NCC1CCCO1 (configuration not stated) | 103% (inactive) | 100% (inactive) | 11.8% (inactive) | 88.2 | 100 | -7.73% (inactive) | -3.97% (inactive)
24 | CSc1cccc(NC(=O)CN(C)S(=O)(=O)c2ccccc2)c1 | 74.9% (inactive) | 95.1% (inactive) | 15.1% (inactive) | 80 | 95.1 | -4.93% (inactive) | 1.27% (inactive)
25 | CCCN(CCC)CCNS(=O)(=O)c1ccc2c(c1)oc(=O)n2C | 97.1% (inactive) | 105% (inactive) | 12.9% (inactive) | 92.5 | 105 | -2.27% (inactive) | -2.06% (inactive)
26 | CCOC(=O)c1nnn(-c2nonc2NC(C)=O)c1C | 91.7% (inactive) | 98.2% (inactive) | 1.68% (inactive) | 96.5 | 98.2 | -0.65% (inactive) | -4.13% (inactive)
27 | O=C1C=C(NCc2ccco2)C2(CCCCC2)O1 | 95.7% (inactive) | 105% (inactive) | 22.5% (inactive) | 82.2 | 105 | -1.95% (inactive) | 5.08% (inactive)
28 | Cn1nc(-c2ccc(C(=O)N3CCN(c4ccccc4)CC3)cc2)c2ccccc2c1=O | 71.2% (inactive) | 92.4% (inactive) | 3.5% (inactive) | 88.9 | 92.4 | 0.26% (inactive) | 27.3% (inactive)
29 | Oc1ccc(-c2onc(C(F)(F)F)c2-c2cscn2)c(O)c1 | 108% (inactive) | 103% (inactive) | 5.71% (inactive) | 97.3 | 103 | -2.99% (inactive) | 4.92% (inactive)
30 | CON(C)c1nc(Oc2ccc(=O)[nH]n2)nc(N(C)C)n1 | 87.6% (inactive) | 97.9% (inactive) | 11.8% (inactive) | 86.2 | 97.9 | -4.4% (inactive) | 4.44% (inactive)
31 | COc1ccc(C2(C(=O)Nc3cc(C)on3)CCOCC2)cc1 | 98% (inactive) | 88.1% (inactive) | 1.2% (inactive) | 86.9 | 88.1 | -5.87% (inactive) | 10.8% (inactive)
32 | Cc1ccc(NC(=O)c2ccco2)cc1NC(=O)CSc1nnc(-c2cccs2)n1C | 112% (inactive) | 99.8% (inactive) | 23.4% (inactive) | 76.4 | 99.8 | -6.13% (inactive) | 2.38% (inactive)
33 | COc1ccc(CCNc2oc(Cc3cccc4ccccc34)nc2C#N)cc1OC | 68.8% (inactive) | 73.1% (inactive) | -7.3% (inactive) | 80.4 | 73.1 | -5.07% (inactive) | 1.9% (inactive)
34 | Cc1ccccc1NC(=O)c1ccccc1 | 103% (inactive) | 99.6% (inactive) | 11.8% (inactive) | 87.8 | 99.6 | -5.92% (inactive) | 2.7% (inactive)
35 | O=C(NCc1ccco1)c1cccc(-c2nnc(-c3ccccc3)o2)c1 | 59.4% (inactive) | 85.8% (inactive) | 5.49% (inactive) | 80.3 | 85.8 | -4.8% (inactive) | 2.86% (inactive)
36 | CC1Cc2ccccc2N1C(=O)Cc1cccs1 (configuration not stated) | 84.8% (inactive) | 108% (inactive) | 16.1% (inactive) | 92.3 | 108 | -1.71% (inactive) | 2.06% (inactive)
37 | O=c1c2ccc(-c3nnc4n3-c3ccccc3SC4)cc2nc2n1CCCCC2 | 94.9% (inactive) | 94.4% (inactive) | 8.88% (inactive) | 85.5 | 94.4 | -5.33% (inactive) | 6.83% (inactive)
38 | CC(=O)Nc1ccc(NC2=CC(=O)CC(C)(C)C2)cc1 | 109% (inactive) | 109% (inactive) | 24.2% (inactive) | 85 | 109 | -3.38% (inactive) | 5.08% (inactive)
39 | Cc1ccc(OCc2nnc(SCC(=O)Nc3ccc4c(c3)OCO4)n2C)cc1 | 91.2% (inactive) | 76.9% (inactive) | -22.4% (inactive) | 99.3 | 76.9 | -7.07% (inactive) | 6.98% (inactive)
40 | CC(=O)OC(C(=O)NCc1ccco1)c1cccnc1 (configuration not stated) | 104% (inactive) | 87% (inactive) | 3.39% (inactive) | 83.6 | 87 | -2.08% (inactive) | 2.86% (inactive)
41 | COc1ccc(C)cc1NC(=O)CCN1CCCC1 | 105% (inactive) | 97.5% (inactive) | 9.77% (inactive) | 87.7 | 97.5 | -6.13% (inactive) | 1.11% (inactive)
